From ChEMBL document CHEMBL4043069, “Streptenols F-I Isolated from the Marine-Derived Streptomyces misionensis BAT-10-03-023” (2017)

Key:
Format in all cases: functional
A549 = assay: Cytotoxicity against human A549 cells assessed as inhibition of cell growth
Procedure, shortened: (§1)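 Human tumour lines were used: A-549 lung carcinoma, MDA-MB-231 breast adenocarcinoma, HT-29 colorectal carcinoma and PSN1 pancreatic adenocarcinoma. The compounds were tested across doses. GI50, the concentration giving 50% growth inhibition, was derived from dose-response data by a literature procedure. Survival was estimated with the National Cancer Institute algorithm, and three dose-response parameters were calculated.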

PSN1 = assay: Cytotoxicity against human PSN1 cells assessed as inhibition of cell growth; procedure, shortened: as §1
MDA-MB-231 = assay: Cytotoxicity against human MDA-MB-231 cells assessed as inhibition of cell growth; procedure, shortened: as §1
HT-29 = assay: Cytotoxicity against human HT-29 cells assessed as inhibition of cell growth; procedure, shortened: as §1

| SMILES | GI50 (A549) [µM] | GI50 (PSN1) [µM] | GI50 (MDA-MB-231) [µM] | GI50 (HT-29) [µM] |
| --- | --- | --- | --- | --- |
| C/C=C/CCC(=O)C[C@@H](O)CCO[C@]1(CC/C=C/C)C[C@@H](O)CCO1 | 28 | 28 | 28 | 28 |
| C/C=C/C=C/C(=O)C[C@H](CCO)OC | 50 | 50 | 30 | 49 |
| C/C=C/CCC(=O)C[C@@H](O)CCO | 54 | 54 | 54 | 54 |
| C/C=C/C=C/C(=O)CC(CCO)OCC[C@H](O)CC(=O)/C=C/C=C/C (some centres undefined) | 29 | 29 | 29 | 29 |
| C/C=C/C=C/C(=O)CC(CCO)OCC[C@H](O)CC(=O)CC/C=C/C (some centres undefined) | 28 | 28 | 28 | 28 |
| C/C=C/C=C/C(=O)C[C@@H](O)CCO | 54 | 54 | 54 | 54 |
